Bioassay records: PubChem BioAssay, several laboratories
An excerpt weighted towards active compounds, which were near 0.95% of everything screened.
Diaphorase inh: inhibits diaphorase or chemically oxidizes, flagging diaphorase assay artifacts. diaphorase resazurin-to-resorufin fluorescence, NADH, 16 min; bacterial (C. kluyveri) enzyme, not human. inhibition, % at 20 µM. hit rate 0.69% among 190,000. AID 1217;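 active means primary screen inhibition at 20 µM above a set limit, cut at about 50% in these data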;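 further: plate controls were DMSO with full reaction for no effect and wells lacking NADH for full effect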
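Test system: Clostridium kluyveri diaphorase enzyme / Quantity: diaphorase at 0.14 U/mL in enzyme working solution / Incubation: 16-min room-temperature incubation before reading / Benchmarks: NADH-free wells as positive control, DMSO-only neutral wells / Signal: resorufin fluorescence 544/590 nm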
UBC9 SUMO inh: inhibitors of human SUMOylation (UBC9). hit rate 0.36% among 290,000. inhibition, % at 35 µM. HTRF SUMOylation assay, SAE1/SAE2 + UBC9, in vitro. P63279; in the data active means inhibition above about 50%, passing the limit was not always enough
G6PDH counter: inhibits Leuconostoc G6PDH, flagging false hits in G6PDH-based assays. Purified L. mesenteroides G6PDH, diaphorase/resazurin coupled fluorescence, 45 min. inhibition, % at 5 µM. hit rate 0.12% among 200,000; in the data active means inhibition above about 50%
p97 inhibitor: human p97 ATPase inhibition | P55072 | AID 1481 | inhibition, % at 8 µM | hit rate 0.42% among 220,000 | recombinant p97 ATPase, Kinase-Glo ATP luminescence, 3 h; in the data active means inhibition above about 15%;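 further: 0% = DMSO vehicle and 100% = wells lacking enzyme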
HKDC1 inh: inhibitors of human hexokinase HKDC1. Q2TB90. recombinant HKDC1, G6PDH/diaphorase resazurin coupled fluorescence. inhibition, % at 20 µM. hit rate 0.16% among 340,000;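 active means inhibition above about 35% when tested at 20 µM, limit read from the data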;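 further: plate controls were DMSO wells with enzyme for no effect and DMSO wells lacking enzyme for full effect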
Target sequence (Q2TB90 whole entry, looked up): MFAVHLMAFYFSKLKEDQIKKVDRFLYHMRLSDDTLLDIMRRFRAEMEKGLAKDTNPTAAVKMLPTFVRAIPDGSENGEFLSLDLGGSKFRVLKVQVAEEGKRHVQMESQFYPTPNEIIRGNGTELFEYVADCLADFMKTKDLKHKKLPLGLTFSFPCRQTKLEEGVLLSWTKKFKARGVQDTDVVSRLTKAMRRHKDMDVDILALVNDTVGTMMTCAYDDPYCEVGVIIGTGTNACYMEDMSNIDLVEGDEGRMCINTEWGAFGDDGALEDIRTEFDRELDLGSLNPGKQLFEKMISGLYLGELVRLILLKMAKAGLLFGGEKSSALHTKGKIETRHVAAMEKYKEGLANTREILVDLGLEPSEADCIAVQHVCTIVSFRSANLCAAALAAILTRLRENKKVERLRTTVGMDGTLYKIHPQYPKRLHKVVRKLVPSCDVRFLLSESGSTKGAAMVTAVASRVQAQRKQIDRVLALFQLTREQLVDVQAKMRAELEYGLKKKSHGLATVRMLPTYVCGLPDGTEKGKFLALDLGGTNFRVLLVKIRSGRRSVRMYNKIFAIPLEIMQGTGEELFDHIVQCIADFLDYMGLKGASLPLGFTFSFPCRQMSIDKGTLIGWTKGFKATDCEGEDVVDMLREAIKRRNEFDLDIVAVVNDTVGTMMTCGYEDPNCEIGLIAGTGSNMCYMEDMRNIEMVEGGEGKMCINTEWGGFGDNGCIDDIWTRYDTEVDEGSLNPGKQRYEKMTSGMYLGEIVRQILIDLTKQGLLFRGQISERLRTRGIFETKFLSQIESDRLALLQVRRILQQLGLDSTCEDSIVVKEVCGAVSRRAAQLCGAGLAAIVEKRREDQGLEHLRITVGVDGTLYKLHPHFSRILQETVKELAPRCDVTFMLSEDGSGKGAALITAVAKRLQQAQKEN
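Test system: recombinant HKDC1 (HK5) hexokinase enzyme, produced in-house / Doses: 20 µM test compound, 1% DMSO / Timing: 90 min, room temperature / Detection: G6PDH/diaphorase-coupled fluorescence, 1 mM NADP, 100 µM resazurin, 525/613 nm / Control set: DMSO wells with and without enzyme mix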
Numbers without * were called inactive; · = no result shown.

SMILES	Diaphorase inh	UBC9 SUMO inh	G6PDH counter	p97 inhibitor	HKDC1 inh
Cn1c2ccccc2c(=O)n2c(=O)c3ccccc3cc12	16	·	51*	7	·
S=c1nccc(-c2cccs2)[nH]1	54*	9	-4	5	2
Cc1ccnc2nc(C(=O)OCC(=O)N(Cc3ccccc3)C(C)(C)C)nn12	·	·	·	·	-6
O=S(=O)(Nc1ccc(O)c2ccccc12)c1ccc(Br)cc1	·	86*	·	·	·
Cc1c(CC(=O)NCCCO)c(=O)oc2cc3c(cc12)CCC(C)(C)O3	·	-10	·	·	-6
Cc1cc(OC(C)C(=O)NCc2cccnc2)c2c(C)cc(=O)oc2c1 (centres undefined)	·	25	·	·	3
CCOc1ccc(S(=O)(=O)NCCC(=O)NCCc2ccc(OCC)c(OCC)c2)cc1	·	·	·	·	-4
CSC1=NCCN1C(=O)c1ccc(S(=O)(=O)N(C)C)cc1	15	13	1	15*	-8
CC1=C(CC(=O)c2ccccc2)C(=O)c2ccccc2C1=O	19	30	56*	0	8
CCCc1ccc(/C=C2\C(=O)c3ccccc3C(O)=C2C(=O)OCC)cc1	46	1	-24	6	·
CSCC[C@H](NC(=O)Cc1c(C)c2c(cc(C)c3c(C)c(C)oc32)oc1=O)C(=O)O	·	57*	·	·	1
FC(F)Oc1cccc(NC(=S)N2CCN(c3ccccn3)CC2)c1	70*	-6	0	3	-6
COc1ccc(Br)c(C(=O)Nc2ccc(F)cc2)c1	·	6	·	7	-4
CC(CN1CCOCC1)OC(=O)c1ccccc1Cl (centres undefined)	·	0	·	·	-4
CCOC(=O)c1c(C)oc2c1c(C=NC1CCS(=O)(=O)C1)c(O)c1ccccc12 (centres undefined)	76*	46	34	7	4
O=C1c2ccccc2C(=O)c2c1ccc(O)c2O	·	·	·	·	11
O=C(Nc1nc(-c2ccco2)c(-c2ccco2)s1)C1CCC1	41	61*	-10	13	-2
CC(C)n1c(SCC(=O)N2c3ccccc3Sc3ccccc32)nc2c1c(=O)n(C)c(=O)n2C	76*	10	6	2	1
CCOc1ccc(C=NNc2ccc(S(=O)(=O)Nc3ccccc3C(=O)O)cc2[N+](=O)[O-])cc1	·	·	·	·	20
CC1=NN(c2ccc(C)c(C)c2)C(=O)C1C(c1cccc(O)c1)C1C(=O)N(c2ccc(C)c(C)c2)N=C1C (centres undefined)	21	22	5	35*	9
O=c1[nH]c(O)c(/C=C2\C=Nc3ccc(Br)cc32)[nH]1	·	-1	·	·	-4
O=[N+]([O-])c1ccccc1-c1ccc(/C=N/n2cnnc2)o1	32	9	8	2	-2
O=C(NCCCN1CCOCC1)c1ccc2c(=O)n(Cc3ccc(Cl)cc3)c(=S)[nH]c2c1	·	12	·	·	4
O=C(NNC(=O)C12CC3CC(CC(C3)C1)C2)c1ccccc1[N+](=O)[O-]	·	1	·	·	4
COc1cc2c(cc1OC)C(c1ccccc1)N(S(C)(=O)=O)CC2 (centres undefined)	82*	11	2	1	-11
SMILES	Diaphorase inh	UBC9 SUMO inh	G6PDH counter	p97 inhibitor	HKDC1 inh
CCCCC/C=C/C1=CC(=O)C[C@H](c2ccc(OC)cc2)C1	·	·	·	·	-1
COc1ccc(Nc2nc(N)nc(CSC(=S)N3CCCCC3C)n2)cc1 (centres undefined)	·	-6	·	0	-3
CCC(C)N(C(=O)Cn1nnc(-c2ccc(Cl)cc2)n1)C1CCS(=O)(=O)C1 (centres undefined)	·	·	·	·	-5
CC1CCN(Cc2cc(=O)oc3cc(O)c(Cl)cc23)CC1	·	55*	·	·	-2
O=C1C(Cl)=C(NCCN2CCCCC2)C(=O)c2ccccc21	9	23	51*	3	2
N#Cc1c(NCCCO)nc(NCc2ccccc2)c2c1CCN(Cc1ccccc1)C2	56*	25	40	5	9
CCOC(=O)C1CCN(c2ccc([N+](=O)[O-])c(C(C)=O)c2)CC1	20	10	5	2	-3
COc1ccc(-n2c(C)cc(C3=NNC(=NC4CC4)SC3)c2C)cc1	-28	-4	6	22*	-10
Nc1[nH]nc2ncc3cc4ccccc4nc3c12	55*	16	27	8	13
O=C1C(=O)c2ccc(-c3ccccc3)cc2-c2ccccc21	28	97*	54*	13	30
